According to ChEMBL document CHEMBL1123716, “Synthesis and tumor uptake of 5-halo-1-(2'-fluoro-2'-deoxy-beta-D-ribofuranosyl)[2-14C]uracils” (J Med Chem, 1987):

Columns and labels:
[1] = tested on: Mus musculus; assay: Tissue distribution in BDF1 female mice bearing an implanted lewis lung tumor after intravenous injection in skin at 2 h; assay type: ADME, organism-based, Skin of body; settings: in vivo
Summary of the method: (§1)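 Female BDF₁ mice (18–20 g) carrying transplanted Lewis lung tumor received 23–193 kBq of the [2-¹⁴C]-labeled nucleoside in normal saline via tail vein. The compound was stored as a dry film and reconstituted just before use. Animals were killed at set times, and tissue ¹⁴C was measured by combustion and liquid scintillation. Values are mean ± SD % injected dose per gram of wet tissue, n = 6.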

[2] = tested on: Mus musculus; assay: Tissue distribution in BDF1 female mice bearing an implanted lewis lung tumor after intravenous injection in spleen at 0.25 h.; assay type: ADME, organism-based; settings: in vivo; summary of the method: as §1
[3] = tested on: Mus musculus; assay: Tissue distribution in BDF1 female mice bearing an implanted lewis lung tumor after intravenous injection in bone at 0.25 h.; assay type: ADME, organism-based; settings: in vivo
Summary of the method: (§2)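 Female BDF1 mice (18–20 g) with implanted Lewis lung tumor received the 2-14C compound by tail vein, 23–193 kBq in normal saline, reconstituted from a dry film just before use. Animals were killed at set times and tissues taken for 14C counting by combustion and liquid scintillation. Values are percent injected dose per gram wet tissue, mean ± standard deviation, six animals.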

[4] = tested on: Mus musculus; assay: Tissue distribution in BDF1 female mice bearing an implanted lewis lung tumor after intravenous injection in kidney at 0.25 h.; assay type: ADME, organism-based; settings: in vivo; summary of the method: as §2
[5] = tested on: Mus musculus; assay: Tissue distribution in BDF1 female mice bearing an implanted lewis lung tumor after intravenous injection in stomach at 0.25 h.; assay type: ADME, organism-based; settings: in vivo; summary of the method: as §1
[6] = tested on: Mus musculus; assay: Radioactive constituent of 5-fluorouracil in urine at 0.5 hr time interval after intravenous injection into BDF1 female mice bearing lewis lung tumor; assay type: ADME, organism-based; settings: in vivo
Summary of the method: (§3)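 Radiolabeled nucleoside given in normal saline by tail vein, 23–193 kBq per mouse, to female BDF1 mice (18–20 g) carrying transplanted Lewis lung tumor. Urine was collected when the animals were killed. Components were identified by reverse-phase HPLC with UV at 256 nm on urine spiked with reference compounds, matched to liquid scintillation counts of the eluate. Each is reported as a percent of total urine radioactivity.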

[7] = tested on: Mus musculus; assay: Tissue distribution in BDF1 female mice bearing an implanted lewis lung tumor after intravenous injection in stomach at 0.5 h.; assay type: ADME, organism-based; settings: in vivo; summary of the method: as §1
[8] = tested on: Mus musculus; assay: Tissue distribution in BDF1 female mice bearing an implanted lewis lung tumor after intravenous injection in tumor at 1 h.; assay type: ADME, organism-based; settings: in vivo
Summary of the method: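 Female BDF1 mice (18–20 g) carrying a transplanted Lewis lung tumor were given 23–193 kBq of the [2-14C]-labelled nucleoside in normal saline by tail vein. Animals were killed at set times. Tissue 14C was counted by liquid scintillation, after combustion or directly. Values are percent of injected dose per gram wet tissue, as mean ± standard deviation of six animals.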

[9] = tested on: Mus musculus; assay: Radioactive constituent of 5-fluorouracil in urine at 4 hr time interval after intravenous injection into BDF1 female mice bearing lewis lung tumor; assay type: ADME, organism-based; settings: in vivo; summary of the method: as §3
[10] = tested on: Mus musculus; assay: Radioactive constituent of 5-fluorouracil in urine at 8 hr time interval after intravenous injection into BDF1 female mice bearing lewis lung tumor; assay type: ADME, organism-based; settings: in vivo; summary of the method: as §3
[11] = tested on: Mus musculus; assay: Radioactive constituent of other in urine at 0.5 hr time interval after intravenous injection into BDF1 female mice bearing lewis lung tumor; assay type: ADME, organism-based; settings: in vivo; summary of the method: as §3
[12] = tested on: Mus musculus; assay: Radioactive constituent of other in urine at 2 hr time interval after intravenous injection into BDF1 female mice bearing lewis lung tumor; assay type: ADME, organism-based; settings: in vivo; summary of the method: as §3
[13] = tested on: Mus musculus; assay: Radioactive constituent of other in urine at 8 hr time interval after intravenous injection into BDF1 female mice bearing lewis lung tumor; assay type: ADME, organism-based; settings: in vivo; summary of the method: as §3
[14] = tested on: Mus musculus; assay: Radioactive constituent in urine at 0.5 hr time interval after intravenous injection into BDF1 female mice bearing lewis lung tumor; assay type: ADME, organism-based; settings: in vivo; summary of the method: as §3
[15] = tested on: Mus musculus; assay: Radioactive constituent in urine at 2 hr time interval after intravenous injection into BDF1 female mice bearing lewis lung tumor; assay type: ADME, organism-based; settings: in vivo; summary of the method: as §3
[16] = tested on: Mus musculus; assay: Radioactive constituent in urine at 4 hr time interval after intravenous injection into BDF1 female mice bearing lewis lung tumor; assay type: ADME, organism-based; settings: in vivo; summary of the method: as §3
[17] = tested on: Mus musculus; assay: Radioactive constituent of uracil in urine at 0.5 hr time interval after intravenous injection into BDF1 female mice bearing lewis lung tumor; assay type: ADME, organism-based; settings: in vivo; summary of the method: as §3
[18] = tested on: Mus musculus; assay: Radioactive constituent of uracil in urine at 2 hr time interval after intravenous injection into BDF1 female mice bearing lewis lung tumor; assay type: ADME, organism-based; settings: in vivo; summary of the method: as §3
[19] = tested on: Mus musculus; assay: Radioactive constituent of uracil in urine at 4 hr time interval after intravenous injection into BDF1 female mice bearing lewis lung tumor; assay type: ADME, organism-based; settings: in vivo; summary of the method: as §3
[20] = tested on: Mus musculus; assay: Radioactive constituent of uracil in urine at 8 hr time interval after intravenous injection into BDF1 female mice bearing lewis lung tumor; assay type: ADME, organism-based; settings: in vivo; summary of the method: as §3
[21] = Total urine activity excreted at 0.5 hr was estimated from the measurement of loss of tissue activity; assay type: ADME, tissue-based
[22] = Total urine activity excreted at 8 hr was estimated from the measurement of loss of tissue activity; assay type: ADME, tissue-based
[23] = tested on: Mus musculus; assay: Radioactive constituent of other in urine at 4 hr time interval after intravenous injection into BDF1 female mice bearing lewis lung tumor; assay type: ADME, organism-based; settings: in vivo; summary of the method: as §3
[24] = tested on: Mus musculus; assay: Tissue distribution in BDF1 female mice bearing an implanted lewis lung tumor after intravenous injection in muscle at 0.25 h; assay type: ADME, organism-based; settings: in vivo; summary of the method: as §1
[25] = tested on: Mus musculus; assay: Tissue distribution in BDF1 female mice bearing an implanted lewis lung tumor after intravenous injection in skin at 0.25 h; assay type: ADME, organism-based, Skin of body; settings: in vivo; summary of the method: as §1
[26] = tested on: Mus musculus; assay: Tissue distribution in BDF1 female mice bearing an implanted lewis lung tumor after intravenous injection in skin at 2 h.; assay type: ADME, organism-based, Skin of body; settings: in vivo; summary of the method: as §1
[27] = tested on: Mus musculus; assay: Tissue distribution in BDF1 female mice bearing an implanted lewis lung tumor after intravenous injection in spleen at 0.25 h; assay type: ADME, organism-based; settings: in vivo; summary of the method: as §1
[28] = tested on: Mus musculus; assay: Tissue distribution in BDF1 female mice bearing an implanted lewis lung tumor after intravenous injection in bone at 0.25 h; assay type: ADME, organism-based; settings: in vivo; summary of the method: as §2
[29] = tested on: Mus musculus; assay: Tissue distribution in BDF1 female mice bearing an implanted lewis lung tumor after intravenous injection in stomach at 0.25 h; assay type: ADME, organism-based; settings: in vivo; summary of the method: as §1

SMILES: O=c1[nH]c(=O)n([C@H]2O[C@@H](CO)[C@H](O)[C@H]2F)cc1F
- Tissue distribution [1]: 0.06
- Tissue distribution [2]: 8.72
- Tissue distribution [3]: 1.69
- Tissue distribution [4]: 47.4
- Tissue distribution [5]: 2.18
- Total radioactivity [6]: 2.1%
- Tissue distribution [7]: 0.96
- Tissue distribution [8]: 2.24
- Total radioactivity [9]: 16.3%
- Total radioactivity [10]: 4.5%
- Total radioactivity [11]: 5%
- Total radioactivity [12]: 5.4%
- Total radioactivity [13]: 38.6%
- Total radioactivity [14]: 90.7%
- Total radioactivity [15]: 88.5%
- Total radioactivity [16]: 63.4%
- Total radioactivity [17]: 1.4%
- Total radioactivity [18]: 3.3%
- Total radioactivity [19]: 7.3%
- Total radioactivity [20]: 4.5%
- Total urine activity [21]: 68%
- Total urine activity [22]: 0.2%
- Total radioactivity [23]: 23%

SMILES: O=c1[nH]c(=O)n([C@H]2O[C@@H](CO)[C@H](O)[C@H]2F)cc1Cl
- Tissue distribution [24]: 1.48
- Tissue distribution [25]: 2.24
- Tissue distribution [26]: 0.13
- Tissue distribution [27]: 2.12
- Tissue distribution [28]: 0.77
- Tissue distribution [29]: 1.41
